Source: ChEMBL document CHEMBL1255287, “Induction of L1 and L2 beta-lactamase production in Stenotrophomonas maltophilia is dependent on an AmpR-type regulator” (2008)
Converted amounts (≈) assume the structure as drawn. The source made the active and inactive calls. The rule behind the calls is not given here.

Columns and labels:
[1] = system: Stenotrophomonas maltophilia; experiment: Induction of beta-lactamase L2 expression in Stenotrophomonas maltophilia K279a at 5 to 20 mg/L after 2 hrs […]; format: functional, organism-based
How it was run: (§1)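 Cells at OD600 0.4 grown 2 h with inducer at the stated concentration. Nitrocefin-hydrolysing activity measured in cell extracts, total first, then L2 alone after adding EDTA to 100 μM (inhibits L1). L1 = total − L2. Specific activity divided by that of an identically treated uninduced culture gives fold induction. Mean of three experiments.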

[2] = system: Stenotrophomonas maltophilia; experiment: Induction of beta-lactamase L1 expression in Stenotrophomonas maltophilia K279a at 5 to 20 mg/L after 2 hrs […]; format: functional, organism-based; how it was run: as §1
[3] = system: Stenotrophomonas maltophilia; experiment: Antimicrobial activity against Stenotrophomonas maltophilia K279a expressing beta-lactamase L1 and L2 by agar dilution method; format: functional
How it was run: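 MICs by BSAC standard agar dilution on Mueller-Hinton agar against wild-type K279a and its ampR frameshift derivative.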

[4] = system: Stenotrophomonas maltophilia; experiment: Antimicrobial activity against Stenotrophomonas maltophilia K279a harboring -121 frameshift mutation in ampR gene by agar dilution method; format: functional
How it was run: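 MICs by BSAC standard agar dilution on Mueller-Hinton agar against S. maltophilia K279a carrying a frameshift-disrupted ampR (ampRFS); values in mg/liter.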

[5] = system: Stenotrophomonas maltophilia; experiment: Induction of beta-lactamase L2 expression in Stenotrophomonas maltophilia K279a at 0.1 to 0.8 mg/L after 2 hrs […]; format: functional, organism-based; how it was run: as §1
[6] = system: Stenotrophomonas maltophilia; experiment: Induction of beta-lactamase L2 expression in Stenotrophomonas maltophilia M1 mutant assessed as L2 activity at 10 mg/L after 2 hrs by […] method; format: functional
How it was run: (§2)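 Nutrient broth cultures were grown to OD600 0.4, then exposed to 10 mg/liter imipenem as inducer for 2 h. Uninduced cultures were grown to OD600 0.6. Total nitrocefin-hydrolysing specific activity of cell extracts was read spectrophotometrically, then reassayed after adding EDTA to 100 μM to inhibit L1. Values are percent L1 or L2 of total activity, as means of three experiments.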

[7] = system: Stenotrophomonas maltophilia; experiment: Induction of beta-lactamase L1 expression in Stenotrophomonas maltophilia M2 mutant assessed as L1 activity at 10 mg/L after 2 hrs by […] method; format: functional; how it was run: as §2
[8] = system: Stenotrophomonas maltophilia; experiment: Induction of beta-lactamase L2 expression in Stenotrophomonas maltophilia M2 mutant assessed as L2 activity at 10 mg/L after 2 hrs by […] method; format: functional; how it was run: as §2
[9] = system: Stenotrophomonas maltophilia; experiment: Induction of beta-lactamase L1 expression in Stenotrophomonas maltophilia K279a at 0.1 to 0.8 mg/L after 2 hrs […]; format: functional, organism-based; how it was run: as §1
[10] = system: Stenotrophomonas maltophilia; experiment: Induction of beta-lactamase L1 expression in Stenotrophomonas maltophilia M1 mutant assessed as L1 activity at 10 mg/L after 2 hrs by […] method; format: functional; how it was run: as §2

Compound | MIC [3] [µg/mL] | MIC [4] [µg/mL] | also measured
CO[C@@]1(NC(=O)Cc2cccs2)C(=O)N2C(C(=O)O)=C(COC(N)=O)CS[C@@H]21 | – | – | Activity [1]: Active; Activity [2]: Active
CC1(C)S[C@@H]2[C@H](NC(=O)[C@H](N)c3ccccc3)C(=O)N2[C@H]1C(=O)O [AMPICILLIN] | 2050 (≈ 5860 µM) | 8 | –
CO/N=C(\C(=O)N[C@@H]1C(=O)N2C(C(=O)O)=C(COC(C)=O)CS[C@H]12)c1csc(N)n1 [CEFOTAXIME] | 1020 (≈ 2250 µM) | < 4 | –
CC(C)(O/N=C(\C(=O)N[C@@H]1C(=O)N2C(C(=O)[O-])=C(C[n+]3ccccc3)CS[C@H]12)c1csc(N)n1)C(=O)O [CEFTAZIDIME] | 128 (≈ 234 µM) | < 4 | –
C[C@@H](O)[C@H]1C(=O)N2C(C(=O)O)=C(SCCNC=N)C[C@H]12 [IMIPENEM ANHYDROUS] | 64 (≈ 214 µM) | < 4 | Activity [5]: Active; Activity [6]: 34%; Activity [7]: 61%; Activity [8]: 39%; Activity [9]: Active; Activity [10]: 66%
C[C@@H](O)[C@H]1C(=O)N2C(C(=O)O)=C(S[C@@H]3CN[C@H](C(=O)N(C)C)C3)[C@H](C)[C@H]12 [MEROPENEM] | 64 (≈ 167 µM) | < 4 | –
CCN1CCN(C(=O)N[C@@H](C(=O)N[C@@H]2C(=O)N3[C@@H]2SC(C)(C)[C@@H]3C(=O)O)c2ccccc2)C(=O)C1=O [PIPERACILLIN] | 2050 (≈ 3960 µM) | 32 | –
